Source: article PMC10392812 (Journal of the American Chemical Society, 2023)

Molecular target: T1, EDC3 (Homo sapiens, UniProt Q96F86)
T1 sequence (Q96F86 1-508): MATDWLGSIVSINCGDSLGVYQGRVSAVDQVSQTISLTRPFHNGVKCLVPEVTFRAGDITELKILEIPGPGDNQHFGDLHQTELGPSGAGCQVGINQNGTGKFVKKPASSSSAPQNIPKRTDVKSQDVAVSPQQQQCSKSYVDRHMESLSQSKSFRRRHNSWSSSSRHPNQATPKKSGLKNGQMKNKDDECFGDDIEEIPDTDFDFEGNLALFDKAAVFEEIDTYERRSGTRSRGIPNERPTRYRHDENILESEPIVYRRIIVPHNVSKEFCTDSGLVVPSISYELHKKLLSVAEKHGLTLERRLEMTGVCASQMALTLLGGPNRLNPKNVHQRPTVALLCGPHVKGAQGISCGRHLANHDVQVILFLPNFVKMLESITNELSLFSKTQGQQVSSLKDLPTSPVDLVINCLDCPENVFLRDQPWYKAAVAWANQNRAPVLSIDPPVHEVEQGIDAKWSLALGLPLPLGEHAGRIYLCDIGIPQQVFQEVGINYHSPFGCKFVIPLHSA
Assay: competitive gel-based ABPP in situ
Type: cell-based
In short: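 Recombinant EDC3-expressing HEK293T cells pretreated with test compound (0.1–100 µM, 2 h); lysed, and soluble proteomes labelled with HHS-465 Tyr/Lys-reactive sulfonyl-triazole probe (100 µM, 1 h, RT). CuAAC to rhodamine-azide, SDS-PAGE and in-gel fluorescence scanning. IC50 estimated from dose-dependent loss of EDC3 probe labelling; mean ± SEM, n = 3 biologically independent replicates.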

IC50: ~6 µM
Compound: COc1ccc(S(=O)(=O)n2cc(CS(C)(=O)=O)nn2)cc1 [AHL-030]
